We go through three compounds from ChEMBL document CHEMBL4665717, “New V1a receptor antagonist. Part 2. Identification and optimization of triazolobenzazepines” (Bioorg Med Chem Lett, 2020).

In series [1] the target is T1, Vasopressin V1a receptor (Homo sapiens, UniProt P37288). In words: Displacement of [3H]AVP from human V1a receptor expressed in […] cells assessed as dissociation constant by radioligand binding assay. The class given is cell-based, 1321N1. In short, it runs like this:
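Membranes from 1321N1 cells expressing human V1a or V2 receptor incubated with [3H]AVP and increasing test compound concentrations. Nonspecific binding defined with 2 µM arginine-vasopressin for both receptors. IC50 taken from sigmoidal fit of displacement curves, then converted to Ki by Cheng-Prusoff.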
(In general: In a radioligand displacement assay an active substance lowers the binding of a labelled ligand.)

The target in series [2] is T1, Vasopressin V1a receptor. As to the kind of experiment: Inhibition of human V1a receptor expressed in human 1321N1 cells assessed as decrease in Arg8-vasopressin-stimulated calcium flux by fluorometric calcium assay. The class given is functional, cell-based. The procedure, abridged:
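1321N1 cells expressing human V1a receptor stimulated with (Arg8)-vasopressin. Intracellular Ca2+ change measured. IC50 values averaged from at least three independent measurements.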
A general note: Calcium assays in cells follow changes in intracellular calcium, usually with a dye or a luminescent sensor.

For series [3], the target named is T2, Vasopressin V2 receptor (Homo sapiens, UniProt P30518). In words: Displacement of [3H]AVP from human V2a receptor expressed in 1132N1 cells assessed as dissociation constant by radioligand binding assay.
T2 sequence (P30518 whole entry): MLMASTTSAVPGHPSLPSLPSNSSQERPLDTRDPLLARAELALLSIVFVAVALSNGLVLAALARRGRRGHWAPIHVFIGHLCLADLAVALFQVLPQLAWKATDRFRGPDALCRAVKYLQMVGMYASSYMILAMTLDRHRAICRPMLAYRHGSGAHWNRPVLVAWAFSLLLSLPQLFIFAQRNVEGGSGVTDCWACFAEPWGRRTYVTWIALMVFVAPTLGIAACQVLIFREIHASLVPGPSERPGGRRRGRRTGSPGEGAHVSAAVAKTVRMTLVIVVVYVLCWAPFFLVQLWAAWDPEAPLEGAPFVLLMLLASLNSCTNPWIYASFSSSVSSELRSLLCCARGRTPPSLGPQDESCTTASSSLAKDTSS
A short description of series [4]: in vitro. The note with it: human.
A short description of series [5]: in vitro. The note with it: Wistar, rat.
Series [6] can be described thus: in vitro. The note with it: NMRI, mouse.
Series [7] has as its system Mus musculus. As to the kind of experiment: Anti-depression activity in mouse assessed as inhibition of oxytocin-induced scratching at 30 mg/kg, po administered before oxytocin stimulation and measured after 1 hr.
The target of series [8] is T2, Vasopressin V2 receptor. As to the kind of experiment: Displacement of [3H]AVP from human […] receptor expressed in […] cells at 1 uM by radioligand binding assay relative to control. The note with it: 1321N1. The class given is cell-based. The procedure, abridged: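 Membranes from 1321N1 cells expressing human V1a or V2 receptor incubated with [3H]AVP and single test concentration. Nonspecific binding defined with 2 µM arginine-vasopressin.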

For series [9], the species on record is Mus musculus. In words: animal or person. The note with it: ip, 1 h, read-out: INH.
Series [10] in a line: Apparent permeability across apical to basolateral side in vinblastine-treated human Caco-2 cells at 1 uM by HPLC-UV analysis. The class given is ADME. In short, it runs like this: (§1)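 Bidirectional transport across VB-Caco-2 monolayers with test compound at 1 or 10 µM. Apparent permeability A→B reported, with PDR from the two directions.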
Background: Passage across Caco-2 layers is used to estimate intestinal permeability.

For the next series, the system named is P-glycoprotein. As to the kind of experiment: Efflux ratio of Apparent permeability across apical to basolateral side in vinblastine-treated human Caco-2 cells expressing P-glycoprotein at 1 uM by HPLC-UV analysis. The class given is ADME. The procedure, abridged:
as §1

Each structure is given as a SMILES string.

T1 sequence (P37288 whole entry): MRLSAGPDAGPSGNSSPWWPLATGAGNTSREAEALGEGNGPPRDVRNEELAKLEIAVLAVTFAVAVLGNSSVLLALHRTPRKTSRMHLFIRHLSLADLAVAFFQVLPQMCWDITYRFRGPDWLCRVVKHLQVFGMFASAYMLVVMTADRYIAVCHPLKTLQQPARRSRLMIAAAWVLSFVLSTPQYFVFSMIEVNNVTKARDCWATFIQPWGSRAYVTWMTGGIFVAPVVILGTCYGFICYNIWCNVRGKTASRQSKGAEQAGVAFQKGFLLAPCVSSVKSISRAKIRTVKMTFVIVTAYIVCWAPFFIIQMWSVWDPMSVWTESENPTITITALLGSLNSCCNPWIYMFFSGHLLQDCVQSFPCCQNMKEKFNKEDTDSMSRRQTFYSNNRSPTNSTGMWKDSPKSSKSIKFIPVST

With `Clc1ccc2c(c1)CCCc1nnc([C@H]3CC[C@H](Oc4ccccn4)CC3)n1-2`, the Ki (commonly a measure of affinity in units of concentration, obtained from inhibition or displacement) on Vasopressin V1a receptor [1] is 0.8 nM; on Vasopressin V2 receptor [3] it was 560 nM. Besides, on Vasopressin V1a receptor [2], the IC50 – broadly, the concentration at which inhibition is half-maximal – is 1 nM. Moreover, the microsomal CLint (as a rule, the capacity of the preparation to metabolise the compound, expressed as a volume cleared per time) at 1 µM in the series “in vitro [4]” (liver microsomes) was found to be 7 µL/min/mg; in “in vitro [5]” (liver microsomes) it was 124 µL/min/mg; in “in vitro [6]” (liver microsomes), 94 µL/min/mg. In addition, in the series with Mus musculus [7], the inhibition in vivo at 30 mg/kg was found to be 94%.

Consider `Clc1ccc2c(c1)CCc1nnc([C@H]3CC[C@H](Oc4ccccn4)CC3)n1-2`, for which the Ki on Vasopressin V1a receptor [1] came to 9 nM. Moreover, the IC50 on Vasopressin V1a receptor [2] was found to be 70 nM. The inhibition (in general, how much of the control response was suppressed) on Vasopressin V2 receptor [8] turned out to be 13%. Moreover, the microsomal CLint at 1 µM in the series “in vitro [4]” (liver microsomes) came out at 3 µL/min/mg; in the series “in vitro [5]” (liver microsomes) it was 12 µL/min/mg; in the series “in vitro [6]” (liver microsomes), 15 µL/min/mg. For the same compound, in the series filed under Mus musculus [9], the inhibition in vivo at 10 mg/kg was 66%.

As for `CN1Cc2cc(Cl)ccc2-n2c(nnc2[C@H]2CC[C@H](Oc3ccccn3)CC2)C1` [BALOVAPTAN], at Vasopressin V1a receptor [2], the IC50 was 3 nM. Moreover, the apparent permeability from apical to basolateral (Papp A→B) (as a rule, the apparent permeability from the apical to the basolateral side of a cell layer) at 1 µM in [10] was 43 ×10⁻⁶ cm/s. Further, the efflux ratio (in general, the permeability from basolateral to apical divided by that in the opposite direction, in the common usage) at 1 µM in the series with P-glycoprotein was 1.1. Also, the microsomal CLint at 1 µM stood at 0.5 µL/min/mg in “in vitro [4]” (microsomes), 22 µL/min/mg in the series “in vitro [5]” (microsomes) and 17 µL/min/mg in “in vitro [6]” (microsomes). Further, the inhibition in vivo at 30 mg/kg with Mus musculus [7] amounted to 80%.
